Assay results pooled from the literature.
Each line is one published result; the experiments were not run side by side.
PIK3CA H1047Y: Phosphatidylinositol 4,5-bisphosphate 3-kinase catalytic subunit alpha isoform (PIK3CA, Homo sapiens, UniProt P42336, H1047Y)
PIK3CA E542K: Phosphatidylinositol 4,5-bisphosphate 3-kinase catalytic subunit alpha isoform (PIK3CA, Homo sapiens, UniProt P42336, E542K)
PIK3CA Q546K: Phosphatidylinositol 4,5-bisphosphate 3-kinase catalytic subunit alpha isoform (PIK3CA, Homo sapiens, UniProt P42336, Q546K)
PIK3CA M1043I: Phosphatidylinositol 4,5-bisphosphate 3-kinase catalytic subunit alpha isoform (PIK3CA, Homo sapiens, UniProt P42336, M1043I)
PIK3CA I800L: Phosphatidylinositol 4,5-bisphosphate 3-kinase catalytic subunit alpha isoform (PIK3CA, Homo sapiens, UniProt P42336, I800L)
PIK3CA H1047L: Phosphatidylinositol 4,5-bisphosphate 3-kinase catalytic subunit alpha isoform (PIK3CA, Homo sapiens, UniProt P42336, H1047L)
PIK3CA: Phosphatidylinositol 4,5-bisphosphate 3-kinase catalytic subunit alpha isoform (PIK3CA, Homo sapiens, UniProt P42336)
PIK3CA E545K: Phosphatidylinositol 4,5-bisphosphate 3-kinase catalytic subunit alpha isoform (PIK3CA, Homo sapiens, UniProt P42336, E545K)
PIK3CA E545A: Phosphatidylinositol 4,5-bisphosphate 3-kinase catalytic subunit alpha isoform (PIK3CA, Homo sapiens, UniProt P42336, E545A)

| Structure (SMILES) | target | assay | conditions | remaining binding |
| --- | --- | --- | --- | --- |
| CNC(=O)[C@@H]1CC[C@@H](n2c(-c3ccc4cnccc4c3)nc3ccc(C(=O)NCc4cccc(C(N)=O)c4)cc32)C1 | PIK3CA H1047Y | binding, competition with immobilised ligand | 1 µM | 100% |
| COc1ncc2cc3ccccc3nc2c1C#N | PIK3CA E542K | cell-free assay, competition with immobilised ligand | 5 µM | 100% |
| Nc1ncc2c(n1)-c1c([nH]c3ccc(C#CC4CC4)cc13)CCCC2 | PIK3CA Q546K | binding, competition with immobilised ligand | 1 µM | 98% |
| CN1CCN(c2ccc(Nc3nccc(-c4ccccc4)n3)cc2C(F)(F)F)CC1 | PIK3CA M1043I | binding | 10 µM | 92% |
| c1cncc(-c2cccc(Nc3nccc(NC4CCCCC4)n3)c2)c1 | Phosphatidylinositol 4,5-bisphosphate 3-kinase catalytic subunit alpha isoform (PIK3CA, Homo sapiens, UniProt P42336, C420R) | binding, competition with immobilised ligand | 10 µM | 73% |
| C=CC(=O)N1CCC(C(=O)NCC(=O)N2CCN(c3nc(-c4cnc(N)nc4C(F)F)nc(N4CCOCC4)n3)CC2)CC1 | PIK3CA Q546K | binding, competition with immobilised ligand | 1 µM | 0% |
| O=C(NCC1CCOCC1)c1n[nH]cc1NC(=O)c1c(F)cccc1F | PIK3CA I800L | binding, competition with immobilised ligand | 1 µM | 77% |
| Cc1cnc(Nc2ccc(C(=O)N3CCC(N4CCCC4)CC3)cc2)nc1-c1cc2ccccc2s1 | PIK3CA Q546K | binding, competition with immobilised ligand | 1 µM | 97% |
| CN1CCN(c2ccc(Nc3nccc(-c4cccc([N+](=O)[O-])c4)n3)cc2C(F)(F)F)CC1 | PIK3CA E542K | binding | 10 µM | 36% |
| O=C(NS(=O)(=O)c1ccc(NCC2CCOCC2)c([N+](=O)[O-])c1)c1ccc(N2CCN(Cc3ccc(C(F)(F)F)cc3-c3ccc(Cl)cc3)CC2)cc1Oc1cnc2[nH]ccc2c1 | PIK3CA H1047Y | cell-free assay, competition with immobilised ligand | 1 µM | 67% |
| O=C(NCCCN1CCOCC1)c1ccc(Nc2nccc(-c3cc4ccccc4s3)n2)cc1 | PIK3CA H1047L | binding, competition with immobilised ligand | 1 µM | 90% |
| c1ccc(N2CCN(Cc3nc4ccccc4[nH]3)CC2)nc1 | PIK3CA Q546K | cell-free assay, competition with immobilised ligand | 1 µM | 100% |
| CCN1CCN(Cc2ccc(C(=O)Nc3ccc(C)c(Oc4ccc5c(c4)CC(=O)N5)c3)cc2C(F)(F)F)CC1 | PIK3CA | binding, competition with immobilised ligand | 1 µM | 86% |
| F[C@@H]1CCN(c2nccc(-c3cnn4ncccc34)n2)C1 | PIK3CA I800L | binding | 1 µM | 100% |
| O=C(c1ccc(Nc2nccc(-c3cc4ccccc4s3)n2)cc1)N1CCC(N2CCCC2)CC1 | PIK3CA E545K | binding, competition with immobilised ligand | 1 µM | 82% |
| CC1CCCN1c1nccc(-c2cnn3ncccc23)n1 (stereo not shown) | PIK3CA E545K | binding | 1 µM | 100% |
| CCCOc1ccc([C@H]2[C@H](C(=O)O)[C@@H](c3ccc4c(c3)OCO4)CN2CC(=O)Nc2c(CC)cccc2CC)cc1 | PIK3CA I800L | cell-free assay, competition with immobilised ligand | 1 µM | 81% |
| C[C@@H](c1ccc(-n2cnc3c(N)ncnc32)cc1)N1CCc2nn(C)c(Cc3ccccc3)c2C1=O | PIK3CA I800L | binding, competition with immobilised ligand | 0.1 µM | 71% |
| CS(=O)(=O)N1CCCC(NC(=O)[C@H](CCC2CCCCC2)NC(=O)c2ccc(CNC(=O)c3cnc4ccccn34)cc2)C1 (stereo partly shown) | PIK3CA | binding, competition with immobilised ligand | 1 µM | 37% |

| Structure (SMILES) | target | assay | conditions | remaining binding |
| --- | --- | --- | --- | --- |
| COc1cnc(Nc2cccc(S(N)(=O)=O)c2)nc1N1CCN(c2ccccc2)C(=O)C1 | PIK3CA M1043I | binding, competition with immobilised ligand | 1 µM | 85% |
| CC1=C(C#N)C(c2ccc3c(c2)c(NC(=O)c2ccccc2C)nn3C)C(C#N)=C(C)N1 | PIK3CA Q546K | cell-free assay, competition with immobilised ligand | 1 µM | 87% |
| O=C(NCCCN1CCOCC1)c1ccc(Nc2ncc(Cl)c(-c3ccc(Cl)s3)n2)cc1 | PIK3CA E545A | binding, competition with immobilised ligand | 1 µM | 100% |
| CN1CC[C@H](c2c(O)cc(O)c3c(=O)cc(-c4ccccc4Cl)oc23)[C@H](O)C1 | PIK3CA | cell-free assay, competition with immobilised ligand | 10 µM | 97% |
| CN(c1nccc(-c2cnn3ncccc23)n1)C1CC1 | PIK3CA E545K | binding | 1 µM | 100% |
| COc1cnc(Nc2cccc(S(N)(=O)=O)c2)nc1N1CCN(c2ccccc2)CC1 | PIK3CA I800L | binding, competition with immobilised ligand | 1 µM | 83% |
| O=C(c1ccc(Nc2ncc(Cl)c(-c3ccc(Cl)s3)n2)cc1)N1CCC(N2CCCC2)CC1 | PIK3CA H1047L | binding, competition with immobilised ligand | 1 µM | 100% |
| O=C(NCCCC1CCCCC1)c1ccc(CNC(=O)c2cnn(-c3ccccc3)c2C(F)(F)F)cc1 | PIK3CA H1047L | cell-free assay, competition with immobilised ligand | 0.1 µM | 86% |
| C[C@H]1CCN(c2nccc(-c3cnn4ncccc34)n2)C1 | PIK3CA I800L | binding | 1 µM | 95% |
| O=C1CCc2cc(Nc3cc(OC4CCOCC4)c([N+](=O)[O-])cc3Cl)ccc2N1 | PIK3CA | cell-free assay, competition with immobilised ligand | 1 µM | 79% |
| CN(C)c1ncc(F)c(-c2cnn3ncccc23)n1 | PIK3CA H1047Y | binding | 1 µM | 100% |
| Cc1c(-c2ccccc2)oc2c(C(=O)OCCN3CCCCC3)cccc2c1=O | PIK3CA | cell-free assay, competition with immobilised ligand | 10 µM | 100% |
| N[C@@H]1CCN(c2nccc(-c3cnn4ncccc34)n2)C1 | PIK3CA H1047Y | binding | 1 µM | 91% |
| O=C(Nc1c[nH]nc1C(=O)NC1CCNCC1)c1cc(F)cc(F)c1 | PIK3CA I800L | binding, competition with immobilised ligand | 1 µM | 81% |
| CN(CCCC(F)(F)F)c1nccc(-c2cnn3ncccc23)n1 | PIK3CA H1047Y | binding | 1 µM | 100% |
| O=C(c1ccc(Nc2ncc(Cl)c(-c3cc4ccccc4s3)n2)cc1)N1CCC(N2CCCC2)CC1 | PIK3CA E542K | binding, competition with immobilised ligand | 1 µM | 97% |
| CCC(=N\O)/C(C)=C/c1ccc(F)cc1 | PIK3CA E542K | cell-free assay, competition with immobilised ligand | 1 µM | 100% |
| CN(C)c1nccc(-c2cnc3ncccn23)n1 | PIK3CA E545A | binding | 1 µM | 90% |
